Consider 167 variants from the RNAGym collection of RNA variant scans (doi:10.1126/science.aae0568).

B1: tRNA (parent)
chain: GUUCCGUUGGCGUAAUGGUAACGCGUCUCCCUCCUAAGGAGAAGACUGCGGGUUCGAGUCCCGUACGGAACG

Variants at the floor of the assay were thinned out.

Variants of B1 are the subject of the data set. In words: yeast fitness relative to wild type (ratio to wild type); higher = fitter; tRNA-Arg(CCU), competitive growth, 37 C, YPD. The procedure, abridged:
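Gene amplicons from the start population and from each of six end populations were read by 100-nucleotide paired-end sequencing. Those end populations came from pooled Saccharomyces cerevisiae strains carrying tRNA-Arg(CCU) gene variants at the native locus, competed in YPD at 37°C for 24 hours. Fitness relative to wild type was worked out from changes in genotype frequencies. Genotypes needed ≥ 100 starting reads, and estimates < 0.5 were set to 0.5.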
As for C5G C24U A36C C49A, the yeast fitness was found to be 0.577.

For the variant A20U C29U C30G C34A U35A C66A, the yeast fitness was at most 0.5.

Regarding C11A G12A G23A C33G A45C, the yeast fitness is at most 0.5.

For the variant C11G A15U C34A A42C G48A, the yeast fitness was 0.619.

For C5G U7G C61U, the yeast fitness was 0.649.

C5A G56C: the yeast fitness worked out at 0.666.

G6C A57U C62U: the yeast fitness was at most 0.5.

In the case of C27U A42U, the yeast fitness came out at 1.09.

Take G9C C34U: the yeast fitness stood at 0.776.

For the variant C24G C55U A65G, the yeast fitness turned out to be 0.546.

Consider A20U U26C C46U G51A, for which the yeast fitness was at most 0.5.

Take G38A G39A A42G C46G: the yeast fitness turned out to be 0.537.

Regarding A14C C31G C62A G67U, the yeast fitness is at most 0.5.

For the variant C5A U32C A65C, the yeast fitness worked out at 0.68.

G50U A69U: the yeast fitness turned out to be 1.02.

With U2A G25A A69G, the yeast fitness worked out at 0.576.

Consider A20G C27U A45C A57C, for which the yeast fitness was at most 0.5.

U28G C30A: the yeast fitness worked out at 0.645.

In the case of U28A C46A C60U C66U, the yeast fitness is at most 0.5.

Turning to A20U U32C G38C A65G, the yeast fitness was at most 0.5.

For the variant A36G U59A A65C A70C, the yeast fitness is at most 0.5.

In the case of A20G C22G U47C, the yeast fitness worked out at 0.647.

Regarding A14U A20U A36U, the yeast fitness was 0.568.

Turning to A15C A36C G39C, the yeast fitness is at most 0.5.

On to G12A A15G, for which the yeast fitness stood at 0.843.

C5G A40U G58C: the yeast fitness turned out to be 0.732.

On to C29G U59C, for which the yeast fitness amounted to 0.606.

As to A15C G48C C66A, the yeast fitness was at most 0.5.

As to C29G A42C G56A, the yeast fitness is 0.601.

Consider U16G C34U, for which the yeast fitness was 0.63.

As for G9A C31U A43U, the yeast fitness is 0.697.

Take C5A C27A C46A C49A C55A: the yeast fitness was at most 0.5.

Turning to U16C A42G G58A, the yeast fitness was found to be 0.52.

For U13A A42C C62A, the yeast fitness was determined as 0.57.

For the variant A14U G23A C29G C46A C55G G67A, the yeast fitness was at most 0.5.

As for U16A G68A, the yeast fitness turned out to be 1.08.

In the case of U2C U3C C34U A65G, the yeast fitness is at most 0.5.

Take G6A G23A U47A G58C: the yeast fitness is at most 0.5.

In the case of U7G G9A C31G A36G C62U, the yeast fitness was at most 0.5.

As to C4A U16A C29G C55U C66U, the yeast fitness was at most 0.5.

Take G39C A42C A45C A70C: the yeast fitness is at most 0.5.

Turning to C4U G25A G48C, the yeast fitness was determined as 0.62.

Turning to G25A C27G C60A A70U, the yeast fitness is at most 0.5.

For C11A U47C G52C, the yeast fitness is at most 0.5.

Turning to A37C C55A, the yeast fitness was 0.599.

As for C4A G17A C22A C31A C33A C49A, the yeast fitness came to 0.525.

For the variant C22G C24G G50A A69C, the yeast fitness came out at 0.574.

Regarding A15C A20G G23A C46A C49G A65U A70U, the yeast fitness is at most 0.5.

On to U3A C11A C33U C60U A65U, for which the yeast fitness is at most 0.5.

As for U8A A14G C24G G56A, the yeast fitness is at most 0.5.

Turning to C24G C62G, the yeast fitness was determined as 0.541.

With C31G G39A A70G, the yeast fitness worked out at 0.553.

Take C24G A40C U64A A65C: the yeast fitness was at most 0.5.

On to U2A A21C C24A C33A G48C, for which the yeast fitness was at most 0.5.

Regarding C5G C22G U47A A70C, the yeast fitness is at most 0.5.

In the case of A15C G18C A42C G51C A65C, the yeast fitness was at most 0.5.

With G12C U13G A15C A36U, the yeast fitness was at most 0.5.

For the variant U3C A40C A45G C46A, the yeast fitness is at most 0.5.

For A43C G63A A65C, the yeast fitness amounted to 0.701.

In the case of C22U G50A, the yeast fitness is 0.875.

Regarding U26A A43U A69U, the yeast fitness worked out at 0.695.

Consider G18C C33A, for which the yeast fitness worked out at 0.592.

Regarding G9C C30G, the yeast fitness amounted to 0.578.

Turning to C5U C30G G56C, the yeast fitness is at most 0.5.

G12C G41C A57G: the yeast fitness was 0.562.

As for G9A C55U A70U, the yeast fitness was 0.623.

Consider A37C C62U A70U, for which the yeast fitness was at most 0.5.

As for U35A C46A C49G G52A C60U A69G, the yeast fitness is at most 0.5.

Take G17A C34U: the yeast fitness worked out at 0.573.

A37G A43G A69U: the yeast fitness was 0.802.

In the case of C22U U32A, the yeast fitness was determined as 0.733.

On to G18C C33A G39C G41C G44C, for which the yeast fitness is at most 0.5.

Turning to G10A C29U C30G C34A, the yeast fitness is at most 0.5.

Consider C22U A37C G44A G63C, for which the yeast fitness is at most 0.5.

Regarding C29G A40U A43G C46G U64A, the yeast fitness is at most 0.5.

C27A A45C G68A: the yeast fitness was determined as 0.619.

Consider U3G C60U, for which the yeast fitness was determined as 0.66.

Consider C5G C27G C29U C31U A45G C49A C66U, for which the yeast fitness was at most 0.5.

Take U19G C29U A40C C60G C62A A65G: the yeast fitness was 0.525.

A43U A65C G68U: the yeast fitness stood at 0.527.

For C30G C33G, the yeast fitness was at most 0.5.

On to A14C A15U C33A A37G, for which the yeast fitness amounted to 0.596.

As to C33G A45C C66A, the yeast fitness turned out to be 0.514.

Consider C30G A45C C61A G67C, for which the yeast fitness is at most 0.5.

With U19C A45C C55U, the yeast fitness was 0.518.

In the case of G9A G67A, the yeast fitness came to 0.883.

Take U2G C30U: the yeast fitness is 0.843.

As to C11U A65U A70G, the yeast fitness amounted to 0.696.

Consider G25A A37C, for which the yeast fitness was 0.757.

With U3C A57U, the yeast fitness is 0.713.

For the variant G6C G25A A37U A42G, the yeast fitness was at most 0.5.

For the variant U16G U28A A42G, the yeast fitness was 0.665.

As to G6A A14C A42U C62A C66U, the yeast fitness is at most 0.5.

Regarding A15G C27A C46U, the yeast fitness was determined as 0.627.

Regarding A21U G41A U54C, the yeast fitness is 0.723.

In the case of A15C C34U A36G C55A, the yeast fitness was at most 0.5.

Consider A45U G56C A57G G68U, for which the yeast fitness is at most 0.5.

As for A40U A43U A70U, the yeast fitness came out at 0.664.

For U2A U3G C5U C29G C30G C46G, the yeast fitness is at most 0.5.

Regarding A14C C30U G41C, the yeast fitness was 0.589.

Regarding G18A U32A, the yeast fitness came out at 0.513.

For G25C C27A C31G, the yeast fitness is at most 0.5.

Consider C24G C60U A69C, for which the yeast fitness was at most 0.5.

On to A20G U28C G68C, for which the yeast fitness is 0.664.

With A15U A69U, the yeast fitness is 0.696.

For G6A C46U, the yeast fitness came out at 0.976.

For U13A U47A, the yeast fitness came out at 0.872.

With G6A C30U U35A A37G G38C U47A, the yeast fitness is at most 0.5.

On to C55A C60U, for which the yeast fitness came out at 0.525.

For the variant G38C G48A G56C, the yeast fitness worked out at 0.7.

For the variant C55G U59A G63A, the yeast fitness was found to be 0.673.

As for C30G C49A U54G A65G, the yeast fitness was at most 0.5.

For the variant G18A C30U G41C G50A G67C, the yeast fitness turned out to be 0.666.

For the variant G25C A36U, the yeast fitness came to 0.724.

Consider G10A C66G, for which the yeast fitness was found to be 0.592.

As to C55G C66A, the yeast fitness was determined as 0.546.

For the variant G9A C24U U32A, the yeast fitness amounted to 0.564.

For C30A G68C, the yeast fitness was determined as 0.823.

Regarding U13C U64C, the yeast fitness worked out at 1.04.

Consider U3A C5U A21G A43C, for which the yeast fitness was 0.526.

As for C5U C33U A37C A42U U47C G52A U54C G67A, the yeast fitness is at most 0.5.

Turning to C5A A70U, the yeast fitness worked out at 0.822.

As for A14C U16C A69U, the yeast fitness was at most 0.5.

C30U C33A G41C A42U: the yeast fitness was at most 0.5.

Turning to C5G G10C A15C C34U C55A, the yeast fitness is at most 0.5.

Turning to C33A G56C A70C, the yeast fitness is 0.574.

Regarding G25A A40U C49U C60A G63A, the yeast fitness was 0.507.

Take C11U A37G U54A U59G: the yeast fitness is at most 0.5.

C11U C29G A37C A42U A57G: the yeast fitness was at most 0.5.

As to C30A A40G, the yeast fitness was found to be 0.979.

For the variant U26A U35G A37U G56C A65G, the yeast fitness is at most 0.5.

In the case of C5A C62U A69C, the yeast fitness worked out at 0.738.

For the variant U7A C29A G58A C61G G63A A70U, the yeast fitness was found to be 0.526.

Regarding U8G C11A C27U A37G G39C C49G, the yeast fitness was at most 0.5.

Regarding C29U U32A C33U G67U A70G, the yeast fitness is at most 0.5.

Regarding C5A U53A U59A A69U, the yeast fitness stood at 0.712.

Consider C4A G18C C29A C31A A70C, for which the yeast fitness was at most 0.5.

With U3A U7A G23C A42C U47A C49G, the yeast fitness was at most 0.5.

Take U2A A21G C29U A40U G63A A69U: the yeast fitness was at most 0.5.

As for C5G G10A C11G U16G, the yeast fitness was at most 0.5.

For the variant U32C C62A, the yeast fitness came to 0.727.

With G17A U53G, the yeast fitness is 0.595.

Consider C30U C61U G63C, for which the yeast fitness is at most 0.5.

C5U C11U G38A G58C C61U C66U: the yeast fitness stood at 0.573.

Consider C34U C46A C62U, for which the yeast fitness came out at 0.682.

Take C4G U7G G12C: the yeast fitness was at most 0.5.

Turning to U7A G10C A57U, the yeast fitness is at most 0.5.

In the case of C22A C33G, the yeast fitness came to 0.701.

Turning to A15G G48C G51A, the yeast fitness was at most 0.5.

Consider C24A C46A G63A, for which the yeast fitness was determined as 0.793.

With U7A A57C, the yeast fitness was found to be 0.54.

As to C24U G63U, the yeast fitness amounted to 0.627.

Take A15G C22A C29U U54C: the yeast fitness is at most 0.5.

On to A15C A20U C31G G48C A65U, for which the yeast fitness was at most 0.5.

On to U8A G18C C66U, for which the yeast fitness is at most 0.5.

With U3G C24G C49U C55G G58A, the yeast fitness is at most 0.5.

Turning to C5U U13A C62A, the yeast fitness amounted to 0.546.

For C29U G63A G67A, the yeast fitness stood at 0.523.

As for A20C C24A, the yeast fitness was found to be 0.751.

For the variant U2C G18C C30U A57C U64C, the yeast fitness was at most 0.5.

Turning to U16A C34A C60A, the yeast fitness came to 0.574.

Turning to C29G C55A A65G, the yeast fitness is at most 0.5.

Regarding C4G C22A C55G, the yeast fitness is at most 0.5.

For the variant A20G G23A C33G A69U, the yeast fitness was at most 0.5.

Turning to G12A A43C C46U, the yeast fitness stood at 0.764.

On to U16A C27G C49A A69G, for which the yeast fitness turned out to be 0.532.

Take C29U C33A C34U C46G G52C: the yeast fitness is at most 0.5.
